TRPC6 activator = mouse TRPC6 channel activators, primary screen, cell-based, HEK293, membrane potential dye; Short transient receptor potential channel 6 (Mus musculus), Q61143; HEK293-TRPC6 membrane potential dye fluorescence; hits give high values; B-score at 10 µM; 0.13% of 310,000 active;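 active = B-score of the integrated fluorescence ratio above library mean plus 3 SD, and starting fluorescence ratio within library mean plus 5 SD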;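 also: higher score means more depolarization so channel activation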
Target sequence (Q61143 whole entry, looked up): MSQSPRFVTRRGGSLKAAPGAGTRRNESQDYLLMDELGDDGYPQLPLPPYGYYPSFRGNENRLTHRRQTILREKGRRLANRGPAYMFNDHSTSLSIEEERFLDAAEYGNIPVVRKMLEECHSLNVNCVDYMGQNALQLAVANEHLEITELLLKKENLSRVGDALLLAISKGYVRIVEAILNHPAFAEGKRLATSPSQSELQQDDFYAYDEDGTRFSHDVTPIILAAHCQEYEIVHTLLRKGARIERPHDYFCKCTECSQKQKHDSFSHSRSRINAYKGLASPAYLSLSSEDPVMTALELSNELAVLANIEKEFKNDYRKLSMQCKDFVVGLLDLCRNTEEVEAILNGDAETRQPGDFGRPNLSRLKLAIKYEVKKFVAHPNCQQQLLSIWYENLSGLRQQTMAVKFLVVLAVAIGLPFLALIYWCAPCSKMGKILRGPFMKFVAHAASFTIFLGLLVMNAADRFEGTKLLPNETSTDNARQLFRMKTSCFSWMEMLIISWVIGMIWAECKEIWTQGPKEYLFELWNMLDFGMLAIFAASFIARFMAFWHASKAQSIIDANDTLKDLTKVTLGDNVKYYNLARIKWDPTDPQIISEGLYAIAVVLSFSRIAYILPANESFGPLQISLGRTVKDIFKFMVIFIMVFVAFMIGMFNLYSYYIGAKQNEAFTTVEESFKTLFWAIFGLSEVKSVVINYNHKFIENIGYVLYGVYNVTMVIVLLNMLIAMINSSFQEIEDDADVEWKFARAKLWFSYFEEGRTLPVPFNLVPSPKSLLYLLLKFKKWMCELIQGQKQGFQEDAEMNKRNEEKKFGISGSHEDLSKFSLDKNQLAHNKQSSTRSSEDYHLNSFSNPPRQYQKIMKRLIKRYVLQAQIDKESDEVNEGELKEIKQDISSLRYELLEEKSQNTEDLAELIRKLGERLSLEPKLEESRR
TRPC4 potent = positive allosteric modulators of TRPC4, primary screen, cell-based, mouse TRPC4beta, HEK293 mu-opioid, Fluo-4 calcium | 0.42% of 310,000 active | Short transient receptor potential channel 4 (Mus musculus), Q9QUQ5 | AID 2227, 2009 | B-score at 10 µM | DAMGO EC20, Fluo-4 Ca2+ flux; hits give high values;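 active = B-score of calcium response area above 5 SD of library B-scores, with initial fluorescence ratio within 5 SD of library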;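 also: B-score of integrated fluorescence ratio over time as area under calcium response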
TRPC4 block = inhibitors of mouse TRPC4 channel, primary screen, Fluo4 calcium, HEK293 TRPC4beta/mu-opioid cells | Short transient receptor potential channel 4 (Mus musculus), Q9QUQ5 | DAMGO-evoked Fluo4 calcium flux; hits give low values | B-score at 10 µM | 0.39% of 300,000 active | AID 2247, 2010;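 active = B-score over 3 SD under the library average, no early fluorescence shift, positive overall ratio signal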
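Material: HEK293 cells with stable TRPC4beta plus mu-opioid receptor expression / Probe or stimulus: DAMGO in two steps, submaximal then maximal / Compound: single concentration per test compound / Technique: kinetic Fluo4 fluorescence imaging of calcium influx / Read-out: per-well B score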
TRPC4 agonist = activators of mouse TRPC4 channel, primary screen, Fluo4 calcium, HEK293 TRPC4beta/mu-opioid cells | Short transient receptor potential channel 4 (Mus musculus), Q9QUQ5 | Fluo4 calcium fluorescence; hits give high values | B-score at 10 µM | 0.49% of 310,000 active | AID 2237, 2010;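 active = B-score above 5 SD of library B-scores, and initial fluorescence ratio not above library mean plus 5 SD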;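 also: positive B-score marks a calcium rise read as TRPC4 activation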
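Material: TRPC4beta and mu-opioid receptor HEK293 stable cells | Incubation: 45 min room-temperature Fluo4 loading, 110 s read | Detection: Kinetic Fluo4 calcium fluorescence | Measure: Integrated baseline-normalised fluorescence ratio, converted to per-well B score | Benchmarks: Low control buffer alone, high control maximal DAMGO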
TRPC6 inhibitor = mouse TRPC6 channel inhibitors, primary screen, cell-based, HEK293, membrane potential dye; B-score at 10 µM; 1.1% of 310,000 active; ACh-evoked depolarization; hits give low values; AID 2553, 2010; Short transient receptor potential channel 6 (Mus musculus), Q61143;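 active = B-score under library mean minus 3 SD, initial fluorescence not abnormally high, positive integrated signal ratio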;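 also: B-score derived from integrated fluorescence ratio over the kinetic read; more negative B-score means stronger inhibition of depolarization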
TRPC4 spec 2 = mouse TRPC4 off-target activity of TRPC6 inhibitors, second screen. shares compounds with TRPC6 inhibitor. HEK293 TRPC4/MOR, membrane potential dye fluorescence; channel activated by saturating DAMGO dose. inhibition, % at 10 µM. 42% of 920 active;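 active = compounds whose fluorescence signal differed from control wells by over 3 SD, either direction, in both duplicate plates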
TRPC4 spec = mouse TRPC4 modulation by TRPC6 hits, confirmation, selectivity assay for TRPC6 inhibitor project, cell-based, HEK293 TRPC4/mu-opioid, membrane potential dye. shares compounds with TRPC6 inhibitor. 61% of 920 active. membrane potential fluorescence. activity change, negative = inhibition, % at 10 µM;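 active = rise or fall in signal beyond 3 SD of buffer-only wells in both replicate plates, either sign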;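 also: integrated kinetic ratio of fluorescence range over baseline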
HEK293 MPD ctr 2-1 = nonspecific membrane potential effects, parental HEK293, confirmation, counter-screen for TRPC6 inhibitor project, cell-based, second counter screen; parental HEK293 membrane potential dye fluorescence; maximal acetylcholine challenge after compound addition; signal change vs control, % at 10 µM; 31% of 920 active; shares compounds with TRPC6 inhibitor;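 active = membrane potential signal moving either way by over 3 SD of the maximum-effect control, in both duplicate plates, meaning non-specific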
HEK293 MPD ctr-1 = membrane potential modulation in parental HEK293, confirmation, counter-screen for TRPC6 inhibitor project, cell-based | shares compounds with TRPC6 inhibitor | parental HEK293 membrane potential dye fluorescence | membrane potential signal change, % at 10 µM | 60% of 920 active | AID 2780, 2010;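 active = membrane potential signal shifting up or down by more than 3 SD of buffer-only wells, on both duplicate plates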
HEK293 MPD ctr-2 = parental HEK293 membrane potential modulation, confirmation, counter-screen for TRPC6 modulator project, cell-based. shares compounds with TRPC6 inhibitor. membrane potential dye fluorescence. membrane potential signal change, % at 10 µM. 51% of 2,400 active. AID 488924, 2010;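 active = membrane potential signal moves up or down beyond 5 SD from buffer-only wells, on both duplicate plates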
HEK293 MPD ctr 2-2 = second counter-screen for TRPC6 modulators: effect in parental HEK293 cells; shares compounds with TRPC6 inhibitor; membrane potential dye fluorescence; after compound, maximal acetylcholine stimulation; inhibition, % at 10 µM; 14% of 2,400 active; AID 488926;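 active = membrane potential signal drops by more than 5 SD from the mean control signal, in both duplicate plates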;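 also: plate controls were acetylcholine ECmax control wells for no effect and buffer only wells for full effect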
TRPC4 ctr mod = TRPC4 modulation by TRPC6 hit compounds, confirmation, selectivity assay for TRPC6 modulator project, cell-based, HEK293 TRPC4/mu-opioid, membrane potential dye, mouse; shares compounds with TRPC6 inhibitor; membrane potential fluorescence; percent change from control (negative = decrease, positive = increase), % at 10 µM; 69% of 2,400 active; AID 488927, 2010;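 active = membrane potential signal moved up or down beyond 5 SD of buffer control wells, in both duplicate plates, actives on both sides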;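 also: plate controls were assay buffer wells for no effect and DAMGO maximal-effect wells for full effect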
TRPC4/MOR inh 2 = second selectivity test of TRPC6 modulators against mouse TRPC4; inhibition, % at 10 µM; 55% of 2,400 active; HEK293 TRPC4/mu-opioid, membrane potential dye fluorescence; stimulated with maximal-effect DAMGO; shares compounds with TRPC6 inhibitor;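 active = drop in membrane potential signal beyond 5 SD of the control wells in both duplicate plates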;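 also: TRPC4 counter screen for TRPC6 hits run under conditions tuned for TRPC6 not TRPC4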
TRPC6 block conf = mouse TRPC6 channel inhibitors, confirmation, HEK293 cells, membrane potential dye, duplicate | shares compounds with TRPC6 inhibitor | ACh-evoked depolarization | inhibition, % at 10 µM | 43% of 3,300 active;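 active = fluorescence ratio falls more than 5 SD below the full-stimulation control mean, in both duplicate runs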;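 also: integrated fluorescence ratio of peak minus minimum over baseline after agonist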
TRPC6 act conf = mouse TRPC6 channel activators, confirmation, HEK293 cells, membrane potential dye, duplicate | 11% of 2,800 active | HEK293-TRPC6 membrane potential dye fluorescence, FDSS | activation, % at 10 µM | shares compounds with TRPC6 inhibitor;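 active = ratio signal rise beyond 5 SD above unstimulated control wells' mean, seen in both duplicate runs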;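 also: plate controls were buffer EC0 wells for no effect and acetylcholine ECmax response for full effect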
Starred values were filed as active, the others as inactive; i = inactive; · = no result shown. Shown are actives, neighbours in structure and some others; about 2.3% of the full set was active somewhere.

SMILES	TRPC6 activator	TRPC4 potent	TRPC4 block	TRPC4 agonist	TRPC6 inhibitor	HEK293 MPD ctr-2	HEK293 MPD ctr 2-2	TRPC4 ctr mod	TRPC4/MOR inh 2	TRPC6 block conf	TRPC6 act conf	others
CCNc1ccc2noc3c2c1C(=O)c1ccccc1-3	i	i	i	i	-5.8*	231%*	108%*	-282%*	144%*	70%*	i
NCCCCCc1nnc(SCc2ccccc2Cl)o1	i	i	i	i	-6.4*	i	i	16%*	i	i	·
NCCc1nnc(SCc2c(Cl)cccc2Cl)o1	i	i	i	i	i	·	·	·	·	·	·
COC(=O)CC(N)c1ccc(OC)c2ccccc12 (configuration not stated)	i	i	i	i	-5.3*	i	i	i	i	i	i
CN1CCc2c(sc3c2c(=O)n(-c2cccc(Cl)c2)c2nncn32)C1	i	i	i	i	-5.5*	i	i	7.0%*	i	i	i
Cc1ccc(-c2csc(NC(=O)CSc3nc(C)cc(=O)[nH]3)n2)cc1	i	i	i	i	-7.7*	·	·	·	·	i	i	TRPC4 spec 2=i;TRPC4 spec=i;HEK293 MPD ctr 2-1=260%*;HEK293 MPD ctr-1=i
Cc1cccc(OCC(=O)NCC(=O)N/N=C/c2cc(Br)cc(Br)c2O)c1	i	i	i	i	i	·	·	·	·	·	·
Nc1c(C(=O)N2CCOCC2)oc2ccccc12	i	i	i	i	-5.4*	i	i	i	i	i	i
Cc1nc(CNC(=O)CC2C(=O)NCCN2Cc2cccc(Oc3ccccc3)c2)cs1 (configuration not stated)	i	i	i	i	i	·	·	·	·	·	·
C/C(=N\Nc1nc2ccccc2[nH]1)c1ccc(N2CCOCC2)cc1	i	i	i	i	-5.8*	i	i	-14%*	i	i	i
CN1CCN(CC(=O)c2ccccc2F)CC1	i	i	i	i	i	·	·	·	·	·	·
CCOc1cc(/C=C2\COc3ccccc3C2=O)cc(Br)c1OCC(=O)N(C)C	i	i	i	i	i	·	·	·	·	·	·
CCOC(=O)/C(=C/c1ccc(N2CCC(c3ccccc3)=N2)cc1)C(C)=O	14*	i	i	i	i	582%*	i	51%*	i	i	43%*
O=C(NCc1ccccn1)C(F)(F)C(F)(F)C(=O)NCc1ccccn1	i	i	i	i	i	·	·	·	·	·	·
CCN(C(=O)COC(=O)/C=C/c1ccccc1)C1CCCCC1	i	i	i	i	i	·	·	·	·	·	·
CCCc1nc(NCc2ccccc2)c(C#N)c2c1CCCC2	i	i	i	i	i	·	·	·	·	·	·
COc1ccc(CN(C)CC(=O)N2CCc3ccccc3C2)cc1	i	i	i	i	i	·	·	·	·	·	·
COCCNc1nc(-c2ccc(OC)cc2)c(-c2ccc(OC)cc2)s1	i	i	i	i	i	·	·	·	·	·	·
CCOC(=O)Nc1ccc2c(c1)OCO2	i	i	i	i	-5.6*	i	i	i	i	i	i
CC(C)(C)c1cc(C(=S)N2CCN(CCO)CC2)cc(C(C)(C)C)c1O	i	i	i	i	i	·	·	·	·	·	·
Cc1c(C)n(C)c2ccc(C(=O)NCCCN3CCN(c4ccccc4F)CC3)cc12	i	i	i	i	-7.3*	i	i	i	67%*	42%*	i
Cc1n[nH]c(=O)c2c(NC(=O)CSc3nn(-c4ccccc4)c(=S)s3)oc(C)c12	i	i	i	i	i	·	·	·	·	·	·
CCOC(=O)c1cnc2ccc(Cl)cc2c1NCCN(C)C	i	i	i	i	-6.5*	-104%*	i	-18%*	49%*	46%*	i
CCN(CC)c1ccc(C=C2C(=O)OC3(CCCC3)OC2=O)cc1	54*	i	i	i	i	763%*	i	116%*	i	i	295%*
O=C(CN1CCCC1)Nc1ccc(-c2nc3cc(NC(=O)CN4CCCC4)ccc3o2)cc1	12*	i	i	i	i	218%*	i	28%*	i	i	76%*
CCN(CC)c1ccc(S(=O)(=O)N2CCCCC2)cc1NC(=O)C1CCC1	12*	i	i	i	-5.5*	i	i	22%*	30%*	76%*	96%*

Source: PubChem BioAssay (Johns Hopkins Ion Channel Center)
